Data published in ChEMBL document CHEMBL3745596, “Chlorophenoxy aminoalkyl derivatives as histamine H(3)R ligands and antiseizure agents” (Bioorg Med Chem, 2016).
Active and inactive are the calls of the source.

Assays:
Mus musculus [1] = test: Neurotoxicity in ip dosed CF1 albino mouse after 0.25 hrs by rotarod test; assay type: toxicity, organism-based; details: in vivo
Procedure, shortened: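 Rotarod neurotoxicity in male albino CF-1 mice dosed ip with compound suspended in 0.5% methylcellulose. Animal placed on a 1 inch diameter knurled plastic rod rotating at 6 rpm. Neurotoxicity scored when the animal falls off three times within 1 min. Readout is number of animals toxic/number tested at the stated time after dosing.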

Mus musculus [2] = test: Anticonvulsant activity in CF1 albino mouse assessed as protection against subcutaneous pentetrazole-induced seizure at 100 mg/kg, ip after 0.5 hrs; assay type: functional, organism-based
Procedure, shortened: (§1)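 Male CF-1 mice, ip in 0.5% methylcellulose; pentetrazole at CD97 (85 mg/kg) injected subcutaneously in a loose fold of neck skin. Observed 30 min; absence of even a threshold seizure (single clonic spasm lasting at least 5 s) counted as protection. Scored protected/tested, or ED50.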

Mus musculus [3] = test: Neurotoxicity in CF1 albino mouse assessed as death and loss of righting reflux at 300 mg/kg, ip after 0.5 hrs by rotarod test; assay type: toxicity, organism-based; details: in vivo
Procedure, shortened: (§2)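 Male albino CF-1 mice dosed ip with compound suspended in 0.5% methylcellulose, then placed on a 1-inch knurled plastic rod turning at 6 rpm. A fall three times within 1 min counted as neurotoxicity. Observations were made at 0.5 h and 4 h after dosing. Result given as animals showing toxicity per animals tested, with the kind of toxicity recorded.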

[4] = Neuroprotective activity in hippocampal slice (unknown origin) assessed as protection against kainic acid-induced cell death using propidium iodide staining; assay type: functional; details: Hippocampus
Procedure, shortened: (§3)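 Organotypic hippocampal slice cultures exposed to NMDA or kainic acid alone or with compound; propidium iodide in all wells; PI fluorescence intensity of slices, proportional to cell death, compared with excitotoxin-only slices; qualitative.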

Mus musculus [5] = test: Anticonvulsant activity in CF1 albino mouse assessed as protection against 6 Hz-psychomotor-induced seizure at 100 mg/kg, ip after 0.5 to 1 hr; assay type: functional, organism-based
Procedure, shortened: (§4)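 Male CF-1 mice, ip suspension in 0.5% methylcellulose. Corneal stimulation 0.2 ms monopolar rectangular pulses at 6 Hz, 32 mA for 3 s via constant-current device; mice without minimal clonic phase seizure counted protected. Groups of four; read at 0.25, 0.5, 1, 2, 4 h; result as protected/tested.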

Mus musculus [6] = test: Neurotoxicity in CF1 albino mouse at 30 mg/kg, ip after 0.5 hrs by rotarod test; assay type: toxicity, organism-based; details: in vivo
Procedure, shortened: (§5)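 Rotarod neurotoxicity in male albino CF-1 mice dosed ip with compound suspended in 0.5% methylcellulose. Animal placed on a 1 inch diameter knurled plastic rod rotating at 6 rpm. Neurotoxicity scored when the animal falls off three times within 1 min. Readout is number of animals toxic/number tested at the stated time after dosing. TD50 with 95% confidence interval from the quantitative study.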

Mus musculus [7] = test: Anticonvulsant activity in CF1 albino mouse assessed as protection against maximal electroshock-induced seizure at 100 mg/kg, ip after 0.5 hrs; assay type: functional, organism-based
Procedure, shortened: (§6)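 Male CF-1 mice dosed ip as suspension in 0.5% methylcellulose. Corneal electrodes deliver 60 Hz alternating current, 50 mA for […], after a drop of 0.5% tetracaine HCl in 0.9% NaCl per eye. Protection means abolition of hindlimb tonic extension; scored as protected/tested, or ED50 with 95% confidence interval.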

Mus musculus [8] = test: Anticonvulsant activity in ip dosed CF1 albino mouse assessed as protection against subcutaneous pentetrazole-induced seizure after 0.25 hrs; assay type: functional; procedure, shortened: as §1
Rattus norvegicus [9] = test: Anticonvulsant activity in Sprague-Dawley rat assessed as protection against maximal electroshock-induced seizure at 30 mg/kg, po; assay type: functional
Rattus norvegicus [10] = test: Anticonvulsant activity in Sprague-Dawley rat assessed as protection against pilocarpine-induced convulsive status epilepticus at 65 mg/kg, ip; assay type: functional, organism-based
Procedure, shortened: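 Male Sprague Dawley rats (150–180 g) dosed ip, pilocarpine 50 mg/kg ip given; compound dosed immediately at first behavioral Stage 3 seizure or 30 min later. Number protected from Racine Stage 3 or greater seizures recorded.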

Mus musculus [11] = test: Anticonvulsant activity in CF1 albino mouse assessed as protection against maximal electroshock-induced seizure at 30 mg/kg, ip after 4 hrs; assay type: functional, organism-based; procedure, shortened: as §6
Mus musculus [12] = test: Anticonvulsant activity in CF1 albino mouse assessed as protection against subcutaneous pentetrazole-induced seizure at 30 mg/kg, ip after 4 hrs; assay type: functional, organism-based; procedure, shortened: as §1
Mus musculus [13] = test: Neurotoxicity in CF1 albino mouse at 30 mg/kg, ip after 4 hrs by rotarod test; assay type: toxicity, organism-based; details: in vivo; procedure, shortened: as §5
[14] = Neuroprotective activity in hippocampal slice (unknown origin) assessed as protection against NMDA-induced cell death using propidium iodide staining; assay type: functional; details: Hippocampus; procedure, shortened: as §3
Mus musculus [15] = test: Neurotoxicity in CF1 albino mouse at 3 mg/kg, ip after 0.5 hrs by rotarod test; assay type: toxicity, organism-based; details: in vivo; procedure, shortened: as §5
Histamine H3 receptor = Histamine H3 receptor (Homo sapiens, UniProt Q9Y5N1); test: Displacement of [3H]-Nalpha-methylhistamine from human recombinant histamine H3 receptor expressed in HEK293 cells after 90 mins; assay type: cell-based
Mus musculus [16] = test: Neurotoxicity in CF1 albino mouse at 100 mg/kg, ip after 4 hrs by rotarod test; assay type: toxicity, organism-based; details: in vivo; procedure, shortened: as §5
Mus musculus [17] = test: Anticonvulsant activity in CF1 albino mouse assessed as protection against subcutaneous pentetrazole-induced seizure at 30 mg/kg, ip after 0.5 hrs; assay type: functional, organism-based; procedure, shortened: as §1
Mus musculus [18] = test: Anticonvulsant activity in ip dosed CF1 albino mouse assessed as protection against maximal electroshock-induced seizure after 0.25 hrs; assay type: functional; procedure, shortened: as §6
Mus musculus [19] = test: Neurotoxicity in CF1 albino mouse at 10 mg/kg, ip after 0.5 hrs by rotarod test; assay type: toxicity, organism-based; details: in vivo
Procedure, shortened: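 Rotarod neurotoxicity in male CF-1 mice dosed ip as 0.5% methylcellulose suspension: mouse placed on 1 inch knurled rod rotating at 6 rpm; toxicity when the animal falls off three times within 1 min, with other signs noted. Scored as toxic/tested at 0.5 h and 4 h.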

Mus musculus [20] = test: Neurotoxicity in CF1 albino mouse at 300 mg/kg, ip after 4 hrs by rotarod test; assay type: toxicity, organism-based; details: in vivo; procedure, shortened: as §5
Mus musculus [21] = test: Neurotoxicity in CF1 albino mouse at 100 mg/kg, ip after 0.25 to 2 hrs by rotarod test; assay type: toxicity, organism-based; details: in vivo; procedure, shortened: as §5
Mus musculus [22] = test: Anticonvulsant activity in CF1 albino mouse assessed as protection against maximal electroshock-induced seizure at 100 mg/kg, ip after 4 hrs; assay type: functional, organism-based; procedure, shortened: as §6
Mus musculus [23] = test: Anticonvulsant activity in CF1 albino mouse assessed as protection against subcutaneous pentetrazole-induced seizure at 100 mg/kg, ip after 4 hrs; assay type: functional, organism-based; procedure, shortened: as §1
Mus musculus [24] = test: Protective index, ratio of TD50 for ip dosed CF1 albino mouse to ED50 for ip dosed CF1 albino mouse assessed as protection against maximal electroshock-induced seizure after 0.25 hrs; assay type: functional
Mus musculus [25] = test: Anticonvulsant activity in CF1 albino mouse assessed as protection against maximal electroshock-induced seizure at 3 mg/kg, ip after 0.5 hrs; assay type: functional, organism-based; procedure, shortened: as §6
Mus musculus [26] = test: Anticonvulsant activity in CF1 albino mouse assessed as protection against maximal electroshock-induced seizure at 10 mg/kg, ip after 0.5 hrs; assay type: functional, organism-based; procedure, shortened: as §6
Mus musculus [27] = test: Anticonvulsant activity in CF1 albino mouse assessed as protection against maximal electroshock-induced seizure at 30 mg/kg, ip after 0.5 hrs; assay type: functional, organism-based; procedure, shortened: as §6
Mus musculus [28] = test: Neurotoxicity in CF1 albino mouse at 50 mg/kg, ip after 2 hrs by rotarod test; assay type: toxicity, organism-based; details: in vivo; procedure, shortened: as §5
Mus musculus [29] = test: Neurotoxicity in CF1 albino mouse assessed as death at 300 mg/kg, ip after 0.5 hrs by rotarod test; assay type: toxicity, organism-based; details: in vivo; procedure, shortened: as §2
Mus musculus [30] = test: Neurotoxicity in CF1 albino mouse at 25 mg/kg, ip after 0.25 to 4 hrs by rotarod test; assay type: toxicity, organism-based; details: in vivo; procedure, shortened: as §5
Mus musculus [31] = test: Analgesic activity in mouse assessed as inhibition of formalin-induced paw licking behavior at 13 mg/kg, ip after 0.25 hrs; assay type: functional, organism-based
Procedure, shortened: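 Male albino mice, ip in 0.5% methylcellulose; 0.5% formalin injected sub-dermally into right hindpaw plantar surface 0.25 h after dosing. Paw licking observed for the first 2 min of each 5-min epoch up to 40 min after dosing; cumulative licking duration compared with vehicle-pretreated group, acute and inflammatory phases.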

Mus musculus [32] = test: Anticonvulsant activity in CF1 albino mouse assessed as protection against 6 Hz-psychomotor-induced seizure at 50 mg/kg, ip after 2 hrs; assay type: functional, organism-based; procedure, shortened: as §4
Mus musculus [33] = test: Anticonvulsant activity in CF1 albino mouse assessed as protection against 6 Hz-psychomotor-induced seizure at 25 mg/kg, ip after 0.25 to 4 hrs; assay type: functional, organism-based; procedure, shortened: as §4
Mus musculus [34] = test: Neurotoxicity in CF1 albino mouse assessed as death at 100 mg/kg, ip after 0.5 hrs by rotarod test; assay type: toxicity, organism-based; details: in vivo; procedure, shortened: as §2
Mus musculus [35] = test: Protective index, ratio of TD50 for ip dosed CF1 albino mouse to ED50 for ip dosed CF1 albino mouse assessed as protection against maximal electroshock-induced seizure after 0.5 hrs; assay type: functional
Procedure, shortened: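 PI = TD50/ED50. Male CF-1 mice or male Sprague–Dawley rats given compound ip as 0.5% methylcellulose suspension. MES: 60 Hz corneal current, 50 mA mice or 150 mA rats, for […] after tetracaine eye drops; protection is abolition of hindlimb tonic extension.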

Mus musculus [36] = test: Neurotoxicity in CF1 albino mouse at 50 mg/kg, ip after 0.5 hrs by rotarod test; assay type: toxicity, organism-based; details: in vivo; procedure, shortened: as §5
Mus musculus [37] = test: Anticonvulsant activity in CF1 albino mouse assessed as protection against 6 Hz-psychomotor-induced seizure at 50 mg/kg, ip after 1 hr; assay type: functional, organism-based; procedure, shortened: as §4
Mus musculus [38] = test: Anticonvulsant activity in CF1 albino mouse assessed as protection against 6 Hz-psychomotor-induced seizure at 50 mg/kg, ip after 4 hrs; assay type: functional, organism-based; procedure, shortened: as §4
Mus musculus [39] = test: Anticonvulsant activity in ip dosed CF1 albino mouse assessed as protection against subcutaneous pentetrazole-induced seizure after 0.5 hrs; assay type: functional; procedure, shortened: as §1
Mus musculus [40] = test: Anticonvulsant activity in ip dosed CF1 albino mouse assessed as protection against maximal electroshock-induced seizure after 0.5 hrs; assay type: functional; procedure, shortened: as §6
Mus musculus [41] = test: Neurotoxicity in CF1 albino mouse at 50 mg/kg, ip after 4 hrs by rotarod test; assay type: toxicity, organism-based; details: in vivo; procedure, shortened: as §5

Histamine H3 receptor, sequence (Q9Y5N1 whole entry): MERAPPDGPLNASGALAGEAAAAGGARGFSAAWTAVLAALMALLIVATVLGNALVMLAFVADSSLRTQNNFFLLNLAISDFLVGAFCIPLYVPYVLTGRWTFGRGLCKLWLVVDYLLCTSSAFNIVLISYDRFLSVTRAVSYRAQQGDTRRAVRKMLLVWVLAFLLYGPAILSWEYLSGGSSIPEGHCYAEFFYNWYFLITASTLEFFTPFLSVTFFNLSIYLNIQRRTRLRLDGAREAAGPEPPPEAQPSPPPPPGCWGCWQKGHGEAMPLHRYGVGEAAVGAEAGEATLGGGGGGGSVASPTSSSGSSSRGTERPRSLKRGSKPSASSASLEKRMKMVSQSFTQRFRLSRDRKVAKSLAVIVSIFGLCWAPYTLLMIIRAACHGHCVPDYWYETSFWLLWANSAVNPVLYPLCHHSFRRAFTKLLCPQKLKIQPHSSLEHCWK

Row | Compound | TD50 (median neurotoxic dose) (Mus musculus [1]) [mg/kg] | Activity [4] | Activity (Mus musculus [6]) | Activity (Rattus norvegicus [9]) [%] | Activity (Rattus norvegicus [10]) | Activity (Mus musculus [11]) | Activity (Mus musculus [12]) | Activity (Mus musculus [13]) | Activity [14] | Activity (Mus musculus [15]) | Ki (Histamine H3 receptor) [nM] | Activity (Mus musculus [16]) | Activity (Mus musculus [17]) | Activity (Mus musculus [19]) | Activity (Mus musculus [20]) | Activity (Mus musculus [25]) | Activity (Mus musculus [26]) | Activity (Mus musculus [27]) | other results
1 | CC1CCCN(CCCCCCOc2ccc(Cl)cc2)C1.O=C(O)C(=O)O (stereo not given) | 50.4 | inactive | Non-toxic | 25 | Active | inactive | inactive | Non-toxic | inactive | Non-toxic | 205 | Non-toxic | inactive | Non-toxic | Non-toxic | inactive | inactive | Active | Activity (Mus musculus [2]): inactive; Activity (Mus musculus [3]): Toxic; Activity (Mus musculus [5]): inactive; Activity (Mus musculus [7]): Active; ED50 (Mus musculus [8]): > 50 mg/kg; ED50 (Mus musculus [18]): 16.8 mg/kg; Activity (Mus musculus [21]): Toxic; Activity (Mus musculus [22]): Active; Activity (Mus musculus [23]): inactive; Ratio TD50/ED50 (Mus musculus [24]): 3
2 | CC1CCN(CCCCCCOc2ccc(Cl)cc2)CC1.O=C(O)C(=O)O | 40.77 | inactive | Non-toxic | 25 | Active | Active | inactive | Non-toxic | inactive | Non-toxic | 189 | Non-toxic | inactive | Non-toxic | Non-toxic | inactive | Active | Active | Activity (Mus musculus [28]): Non-toxic; Activity (Mus musculus [29]): Toxic; Activity (Mus musculus [30]): Toxic; Activity (Mus musculus [31]): inactive; Activity (Mus musculus [32]): inactive; Activity (Mus musculus [33]): inactive; Activity (Mus musculus [34]): Toxic; Ratio TD50/ED50 (Mus musculus [35]): 3.1; Activity (Mus musculus [36]): Non-toxic; Activity (Mus musculus [37]): inactive; Activity (Mus musculus [38]): inactive; ED50 (Mus musculus [39]): > 30 mg/kg; ED50 (Mus musculus [40]): 13 mg/kg; Activity (Mus musculus [41]): Non-toxic
